# hERG rescue = hERG (human) protection from proarrhythmic block; CHO-hERG, FluxOR thallium flux, dofetilide IC70 present; activation (rescue from dofetilide block), less the hit threshold, % at 10 µM; Q12809; 0.51% of 310,000 active;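 active = activation above the mean of controls blocked by dofetilide plus 5 SD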;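 note: thallium influx through hERG after potassium depolarization seen as dye fluorescence rise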
# KCNQ1 inh = blocks the human KCNQ1 potassium channel; CHO-K1 KCNQ1, FluxOR thallium flux fluorescence; active compounds read high; B-score at 10 µM; 1.3% of 310,000 active;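 active = compounds whose thallium flux B-score, printed positive for inhibition, exceeds three library SD while starting fluorescence stays within three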;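 note: channel opened by potassium depolarization with thallium stimulus after 20 min compound exposure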
# Target sequence (P51787 whole entry, looked up): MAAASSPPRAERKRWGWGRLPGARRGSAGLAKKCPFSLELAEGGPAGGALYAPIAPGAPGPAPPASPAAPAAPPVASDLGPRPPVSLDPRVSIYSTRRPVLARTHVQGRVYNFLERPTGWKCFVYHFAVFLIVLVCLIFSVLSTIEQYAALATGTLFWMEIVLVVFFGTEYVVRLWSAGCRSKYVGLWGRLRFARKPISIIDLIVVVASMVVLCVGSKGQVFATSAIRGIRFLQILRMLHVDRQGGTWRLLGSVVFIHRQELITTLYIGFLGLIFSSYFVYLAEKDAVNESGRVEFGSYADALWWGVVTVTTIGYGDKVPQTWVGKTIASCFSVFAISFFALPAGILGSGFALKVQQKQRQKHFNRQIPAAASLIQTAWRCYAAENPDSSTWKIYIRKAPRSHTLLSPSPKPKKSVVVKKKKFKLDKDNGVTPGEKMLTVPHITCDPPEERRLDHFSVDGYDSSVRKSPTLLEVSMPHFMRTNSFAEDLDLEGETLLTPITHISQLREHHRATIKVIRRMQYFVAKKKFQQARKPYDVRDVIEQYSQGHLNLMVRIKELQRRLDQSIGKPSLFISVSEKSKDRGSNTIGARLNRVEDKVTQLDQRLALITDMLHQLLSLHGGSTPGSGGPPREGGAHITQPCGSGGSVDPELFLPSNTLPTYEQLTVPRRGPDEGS
# KCNK3 block = human KCNK3 channel inhibition, primary screen | O14649 | CHO-KCNK3 thallium flux, FluxOR fluorescence; active compounds read low | B-score at 10 µM | 0.84% of 340,000 active | AID 602410;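 active = B-score under library mean minus 4 SD, starting fluorescence ratio at most library mean plus 5 SD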;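 note: more negative B-score means stronger inhibition of thallium flux through KCNK3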
# KCNK9 inh = blocks the human KCNK9 two-pore domain potassium channel; B-score at 10 µM; HEK293 KCNK9, FluxOR thallium flux fluorescence; active compounds read low; AID 488922; 1.2% of 310,000 active; Q9NPC2;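 active = ratio B-score over 3 SD below the library mean, with starting fluorescence within 5 SD of its mean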;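 note: negative B-score means less thallium flux so channel inhibition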
# KCNQ1 act = human KCNQ1 channel potentiation or activation; CHO-K1 KCNQ1, thallium flux FluxOR fluorescence; active compounds read high; P51787; 0.35% of 310,000 active; B-score at 10 µM;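 active = fluorescence ratio B-score, a plate-corrected score, at least three library SD, with initial intensity B-score within 5 SD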
#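 Material: CHO-K1 cells stably expressing KCNQ1. Medium: assay buffer for compound exposure, DMSO matched across wells. Reagent: K+/Tl+ depolarizing stimulus. Compound dosing: single-concentration screen. Times: 37 °C overnight plating, 90-min dark dye load, 20-min compound pretreatment. Technique: FluxOR Tl+ flux fluorescence.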
# Kir21 inh = blocks the mouse Kir2.1 inward-rectifier potassium channel; AID 1672; B-score at 10 µM; P35561; 0.85% of 310,000 active; HEK293-Kir2.1, FluxOR thallium flux fluorescence; active compounds read low;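 active = fluorescence ratio B-score at or below minus 3 SD of library scores, with starting-brightness B-score within 2 SD, cut at about -4.2 in these data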;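 note: channel flux triggered by added potassium and thallium sulfate stimulus; B-score of peak minus minimum fluorescence over baseline after thallium stimulus; more negative B-score means stronger Kir2.1 block with less thallium influx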
# Starred values were filed as active, the others as inactive; i = inactive; . = no result shown. Rows were chosen to be rich in hits. Some 3.8% of all compounds tested hit in one or more screens of this group.
SMILES,hERG rescue,KCNQ1 inh,KCNK3 block,KCNK9 inh,KCNQ1 act,Kir21 inh
Cc1ccc(NC(=O)c2cccc3c2C(=O)N(C2CCCCC2)C3)c(C)c1,-6.8,i,i,i,i,-0.05
O=C(NNc1nc2ccccc2s1)c1ccccc1F,-3.1,i,i,i,i,0.5
O=C(NC(=S)N1CCN(Cc2ccc3c(c2)OCO3)CC1)c1ccc(Cl)cc1,23.9*,i,i,i,11*,0.86
O=C(Nc1ccc(Cl)cc1)C(Cl)C(=O)c1ccccc1 (stereo not drawn),-11.7,i,i,i,10*,-10.8*
COC(=O)c1ccc(Oc2ccc(S(=O)(=O)N3CCCCC3)cc2N)cc1,-3.6,i,i,i,i,2.86
Cc1cc(-c2ccc([N+](=O)[O-])cc2)cc(C)n1,.,.,i,.,.,.
O=C(Nc1ccc([N+](=O)[O-])cc1)/C(=C/c1cccc([N+](=O)[O-])c1)NC(=O)C1CCCCC1,-3.5,i,i,-6.87*,i,-0.32
CCOc1cc(C2Nc3ccccc3C(=O)N2c2ccccc2OC)ccc1O (stereo not drawn),18.5*,i,i,i,i,-0.18
Cn1ncc(Cl)c1C(=O)N1CCN(c2ccccc2)CC1,-16.4,i,i,i,i,-1.23
COc1ccc(S(=O)(=O)N(C)c2ccccc2)c2cccnc12,-12.9,i,i,i,i,-5.1*
CCCCN(CCCC)C(=S)N/N=C/c1c(C)[nH]n(-c2ccccc2)c1=O,-7.0,i,i,i,29*,0.9
CC1CC(C)CN(CCOCCSc2ccc(Cl)cc2)C1 (stereo not drawn),-4.4,i,i,i,i,-4.52*
COC(=O)C1=CN(Cc2cccs2)C=C(C(=O)OC)C1c1cccc(Cl)c1,-12.4,i,i,-7.86*,i,0.09
O=C(N/N=C/c1ccc([N+](=O)[O-])o1)c1cn(-c2ccccc2)nc1-c1ccccc1,-2.2,i,i,i,i,-0.15
COC(=O)C1=C(C)NC2=C(C(=O)CCC2)C1c1ccc(-c2ccsc2C(=O)OC)o1 (stereo not drawn),14.4*,i,i,i,i,-1.49
CN1CCN(c2ccc(Nc3ccnc4cc(Cl)ccc34)cc2)CC1,-7.1,i,i,i,i,-6.79*
CCOc1ccc(CN(C)CC(=O)NCc2ccccc2)cc1,-16.4,i,i,i,i,-0.07
CCN=C1SC(C(=O)Nc2cccc(Br)c2)CC(=O)N1CC (stereo not drawn),-7.4,i,i,-7.09*,i,0.02
O=S(=O)(c1ccc(=S)[nH]c1)N1CCCC1,.,.,i,.,.,.
O=[N+]([O-])c1ccc(/C=C/C2=NN(c3ccccc3)C(c3ccco3)C2)cc1 (stereo not drawn),.,.,i,.,.,.
CCOc1ccc(NC(=S)N(CCc2c(C)[nH]c3ccccc23)Cc2cccnc2)cc1,-19.0,i,i,i,i,1.06
CC(C)N1CCc2c(sc(NC(=O)CCS(=O)(=O)c3ccccc3)c2C#N)C1,-7.9,i,i,i,i,-0.42
Fc1ccc(CNCCC(Cc2ccccc2)c2ccco2)cc1 (stereo not drawn),-13.5,i,i,i,i,-15.1*
Cc1ccc(-c2cc(C(=O)N/N=C/c3c(C)nn(-c4ccccc4)c3C)[nH]n2)cc1,-7.2,13*,i,i,i,0.82
CC1=NN(CCc2ccccn2)C(=O)CC1,-8.3,i,i,i,i,-0.64
CCOC(=O)C1=C(C)N=c2s/c(=C/c3ccc(OCC(=O)O)cc3)c(=O)n2C1c1ccc(OC)cc1OC (stereo not drawn),-6.8,6*,i,i,i,0.38
CCOc1cc(S(=O)(=O)N2CCCCCC2)ccc1F,-12.5,i,i,i,i,0.64
COc1ccc(-c2sc3cc(OC)c(OC)cc3c2-c2ccc(O)cc2)cc1,.,.,i,.,.,.
OCCN1CCN(CC/C=C2/c3ccccc3Sc3ccc(Cl)cc32)CC1,.,.,i,.,.,.
O=S(=O)(NCC1(N2CCOCC2)CCCCC1)c1ccc(Cl)cc1C(F)(F)F,-12.2,i,i,i,i,-0.23

# Assay outcomes as filed in PubChem BioAssay.
